Assay [1] has as its target T1, Adenosine receptor A2b (Homo sapiens, UniProt P29275).
T1 sequence (P29275 whole entry): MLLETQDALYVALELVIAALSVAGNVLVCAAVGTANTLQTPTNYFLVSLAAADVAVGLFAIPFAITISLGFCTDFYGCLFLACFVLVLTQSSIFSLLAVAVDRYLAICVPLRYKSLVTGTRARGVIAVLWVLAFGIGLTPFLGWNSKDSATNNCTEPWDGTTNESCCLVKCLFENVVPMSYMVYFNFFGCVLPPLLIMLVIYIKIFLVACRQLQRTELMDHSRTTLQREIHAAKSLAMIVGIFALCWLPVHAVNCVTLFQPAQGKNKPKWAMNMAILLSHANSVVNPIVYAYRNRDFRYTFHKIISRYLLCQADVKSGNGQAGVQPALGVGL
In words: Displacement of [3H]DPCPX from Adenosine A2b receptor expressed in […]; range 157-268. The class given is cell-based. (Loss of bound radioactivity is the signal in a displacement assay; it reports binding, not function.)

The target of assay [2] is T2, Adenosine receptor A1 (Homo sapiens, UniProt P30542).
T2 sequence (P30542 whole entry): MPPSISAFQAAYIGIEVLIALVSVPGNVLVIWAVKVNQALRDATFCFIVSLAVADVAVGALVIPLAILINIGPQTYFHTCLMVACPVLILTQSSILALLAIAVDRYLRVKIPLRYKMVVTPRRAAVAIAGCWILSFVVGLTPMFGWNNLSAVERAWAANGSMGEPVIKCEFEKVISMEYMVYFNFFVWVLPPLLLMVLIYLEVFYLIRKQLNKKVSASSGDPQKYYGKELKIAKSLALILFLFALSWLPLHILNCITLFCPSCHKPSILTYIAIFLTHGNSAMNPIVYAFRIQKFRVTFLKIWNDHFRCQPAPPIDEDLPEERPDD
In words: Displacement of [3H]DPCPX from human adenosine A1 receptor expressed in CHO cells; range 323-378. The class given is cell-based.

Assay [3] addresses Adenosine receptors; A1 & A3 (Homo sapiens) (UniProt P30542+P0DMS8). In words: Ratio of binding affinity of human A1 receptor to that of human A3 receptor. Type of assay: protein assay. The gist of the method:
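Ki ratio from displacement in CHO membranes, 6–8 concentrations, n=3-6, filtration counting. A1: 1 nM [3H]DPCPX, 50 μg protein, 120 min at 25 °C, nonspecific with 10 μM CHA. A3: 1 nM [3H]MRE3008-F20, 50 μg protein, Tris/10 mM MgCl2 pH 7.4, 120 min at 4 °C, nonspecific with 1 μM MRE3008-F20.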

In assay [4] the target is T3, Adenosine receptor A3 (Homo sapiens) (UniProt P0DMS8).
T3 sequence (whole entry): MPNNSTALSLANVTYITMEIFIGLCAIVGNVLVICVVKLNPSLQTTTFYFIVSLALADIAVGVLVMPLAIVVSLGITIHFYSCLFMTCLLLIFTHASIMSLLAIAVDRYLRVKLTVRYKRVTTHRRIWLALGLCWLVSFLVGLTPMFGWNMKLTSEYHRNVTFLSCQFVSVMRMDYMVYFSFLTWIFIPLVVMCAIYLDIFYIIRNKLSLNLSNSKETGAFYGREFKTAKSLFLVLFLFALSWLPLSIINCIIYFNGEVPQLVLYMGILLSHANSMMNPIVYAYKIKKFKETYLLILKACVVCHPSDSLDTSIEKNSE
The settings on record: CHO, 1 uM.

The target in assay [5] is T4, Adenosine receptor A3 (Homo sapiens, UniProt P0DMS8).
T4 sequence (P0DMS8 whole entry): T3 sequence (whole entry)
In words: biochemical.

Assay [6] addresses Adenosine receptors; A2b & A3 (Homo sapiens) (UniProt P29275+P0DMS8). In words: Ratio of binding affinity of human A2B receptor to that of human A3 receptor. Type of assay: protein assay. The essentials: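 Ki ratio, n=3-6, 6–8 concentrations. A2B in HEK-293 membranes (20 μg): 40 nM [3H]DPCPX, 50 mM Tris HCl, 10 mM MgCl2, 1 mM EDTA, 0.1 mM benzamidine pH 7.4, 2 IU/mL adenosine deaminase, 60 min at 25 °C, nonspecific with 100 μM NECA. A3 in CHO membranes (50 μg): 1 nM [3H]MRE3008-F20, 120 min at 4 °C.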

Assay [7] concerns the target T4, Adenosine receptor A3. In words: Inhibition of cAMP accumulation in CHO cells expressing human adenosine A3 receptor; range 2.8-8.1. The class given is functional, cell-based. In general terms: Changes in cAMP serve as a functional read-out for many G protein-coupled receptors.
The target of assay [8] is T5, Adenosine receptor A2a (Homo sapiens, UniProt P29274). In words: Displacement of [3H]-SCH- 58261 from human adenosine A2A receptor expressed in CHO cells; range 1024-1396. Type of assay: cell-based.
Assay [9] deals with T4, Adenosine receptor A3. In words: Displacement of [3H]MRE3008-F20 from human adenosine A3 receptor expressed in CHO cells; range 23-40. The class given is cell-based.
Assay [10] concerns the target T3, Adenosine receptor A3 (Homo sapiens). The settings on record: CHO, 1 uM. This is another data set of the same source.
For assay [11], the target named is T2, Adenosine receptor A1. In words: Displacement of [3H]DPCPX from human adenosine A1 receptor expressed in CHO cells; range 149-204. The class given is cell-based.
Assay [12] has as its target T5, Adenosine receptor A2a. In words: Displacement of [3H]-SCH- 58261 from human adenosine A2A receptor expressed in CHO cells; range 47-78. Type of assay: cell-based. The essentials:
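Membranes from CHO cells stably expressing human A2A receptor, grown in DMEM/F12 without nucleosides, resuspended in 50 mM Tris HCl, 10 mM MgCl2, pH 7.4; 50 μg protein/assay. Competition with [3H]SCH 58261 at 6–8 or more compound concentrations, 60 min at 25 °C; nonspecific binding with 50 μM NECA. Filtration on GF/B filters, scintillation counting; n=3-6.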

Assay [13] concerns the target T1, Adenosine receptor A2b. In words: Displacement of [3H]DPCPX from Adenosine A2b receptor expressed in CHO cells; range 45-64. Type of assay: cell-based. The settings on record: in the assay text read “HEK-293 cells” for “CHO cells”. The gist of the method:
(§1)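 Human recombinant A2B receptor was expressed in HEK-293 cell membranes (20 μg protein). Incubated with 40 nM [3H]DPCPX in 50 mM Tris HCl, 10 mM MgCl2, 1 mM EDTA, 0.1 mM benzamidine, pH 7.4, with 2 IU/mL adenosine deaminase, at least 6–8 test concentrations, 60 min, 25 °C. Nonspecific binding was taken with 100 μM NECA; n=3-6.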

Assay [14] has as its target T4, Adenosine receptor A3. In words: Displacement of [3H]MRE3008-F20 from human adenosine A3 receptor expressed in CHO cells; range 378-488. The class given is cell-based.
Assay [15] has as its target T1, Adenosine receptor A2b. In words: Displacement of [3H]DPCPX from Adenosine A2b receptor expressed in HEK-293 cells; range 38-63.
For assay [16], the target named is T5, Adenosine receptor A2a. In words: biochemical.
The target in assay [17] is T3, Adenosine receptor A3 (Homo sapiens). In words: Percentage of blockade by 1 uM of the inhibition by 100 nM IB-MECA-inhibited cAMP accumulation in CHO cells expressing human adenosine A3 receptor. Type of assay: functional, cell-based. The gist of the method: (§2)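 CHO cells stably expressing human A3 receptor; membranes in 50 mM Tris HCl, 10 mM MgCl2, 1 mM EDTA pH 7.4 with 5 μM GTP, 0.5 mM […] and 2.0 IU/mL adenosine deaminase. Preincubated 10 min at 37 °C, then IB-MECA (100 nM) and/or antagonist with 1 mM ATP and 10 μM forskolin for 10 min. Boiled 2 min. cAMP read by [3H]cAMP competition with adrenal binding protein.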

Assay [18] shares this target. In words: Percent reversal of 100 nM IB-MECA-inhibited cAMP accumulation in CHO cells expressing human adenosine A3 receptor at 1 uM; range 73-110. The class given is functional, cell-based. The gist of the method: as §2
Assay [19] deals with T1, Adenosine receptor A2b. In words: Displacement of [3H]DPCPX from Adenosine A2b receptor expressed in […]; range 1770-2327. Type of assay: cell-based.
Assay [20] addresses T4, Adenosine receptor A3. In words: Displacement of [3H]MRE3008-F20 from human adenosine A3 receptor expressed in CHO cells; range 0.32-0.74. Type of assay: cell-based.
Assay [21] concerns the target T4, Adenosine receptor A3. In words: Inhibition of cAMP accumulation in CHO cells expressing human adenosine A3 receptor; range 3.5-7.6. The class given is functional, cell-based.
The target of assay [22] is T2, Adenosine receptor A1. In words: Displacement of [3H]-DPCPX from human adenosine A1 receptor expressed in CHO cells; […]. The class given is cell-based.
The target in assay [23] is T5, Adenosine receptor A2a. In words: Displacement of [3H]-SCH- 58261 from human adenosine A2A receptor expressed in CHO cells; range 150-207. The class given is cell-based.
The target in assay [24] is T4, Adenosine receptor A3. In words: Inhibition of cAMP accumulation in CHO cells expressing human adenosine A3 receptor; range 4.0-7.5. Type of assay: functional, cell-based.
In assay [25] the target is T3, Adenosine receptor A3 (Homo sapiens). The settings on record: CHO, 1 uM. This is another data set of the same source.
Assay [26] concerns the target T1, Adenosine receptor A2b. In words: Displacement of [3H]-DPCPX from Adenosine A2b receptor expressed in CHO cells; range 50-63. The class given is cell-based. The settings on record: in the assay text read “HEK-293 cells” for “CHO cells”. The gist of the method: as §1
Assay [27] deals with T4, Adenosine receptor A3. In words: Displacement of [3H]MRE3008-F20 from human adenosine A3 receptor expressed in CHO cells; range 0.85-0.98. Type of assay: cell-based.

The record followed here is ChEMBL document CHEMBL1133118 (J Med Chem, 2000).

Structures are written as SMILES.

T5 sequence (P29274 whole entry): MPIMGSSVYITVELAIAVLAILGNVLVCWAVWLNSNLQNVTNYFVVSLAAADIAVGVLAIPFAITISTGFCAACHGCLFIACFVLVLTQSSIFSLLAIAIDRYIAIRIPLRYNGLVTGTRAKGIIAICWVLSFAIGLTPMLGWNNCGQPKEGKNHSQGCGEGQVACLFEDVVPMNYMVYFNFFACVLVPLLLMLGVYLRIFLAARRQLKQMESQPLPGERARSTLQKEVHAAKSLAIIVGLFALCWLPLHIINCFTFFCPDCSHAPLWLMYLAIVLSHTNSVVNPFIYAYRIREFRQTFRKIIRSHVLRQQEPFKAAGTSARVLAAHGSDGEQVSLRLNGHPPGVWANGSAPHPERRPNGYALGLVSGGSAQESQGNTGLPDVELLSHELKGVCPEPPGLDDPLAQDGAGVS

Consider `Cn1cc2c(nc(NC(=O)Nc3cccc(Cl)c3)n3nc(-c4ccco4)nc23)n1`, for which the Ki (commonly a dissociation constant, usually derived from enzyme kinetics or from competition with a known ligand) on Adenosine receptor A2b [1] stood at 205 nM; at Adenosine receptor A1 [2] it was 350 nM; at Adenosine receptor A3 [5], 0.4 nM; at Adenosine receptor A2a [8], 1200 nM. For the same compound, the Ratio in [3] is 875; in [6], 512. In addition, in assay [4], the inhibition (in general, how much of the control response was suppressed) turned out to be 92%. In addition, the IC50 (in general, the concentration needed to halve the response being measured) against Adenosine receptor A3 [7] stood at 4.8 nM.
As to `COc1ccc(NC(=O)Nc2nc3nn(CCC(C)C)cc3c3nc(-c4ccco4)nn23)cc1`, the Ki was determined as 30 nM on Adenosine receptor A3 [9], 175 nM on Adenosine receptor A1 [11], 65 nM on Adenosine receptor A2a [12] and 54 nM at Adenosine receptor A2b [13]. The same compound displayed an inhibition in assay [10] of 48%. For the same compound, the Ratio in [3] came to 5.8; in [6] it was 1.8.
As for `Nc1nc2nn(CCCc3ccccc3)cc2c2nc(-c3ccco3)nn12`, the Ki at Adenosine receptor A3 [14] worked out at 430 nM; on Adenosine receptor A2b [15], 49 nM; at Adenosine receptor A2a [16], 0.16 nM. Besides, the Ratio turned out to be 0.007 in assay [3] and 0.011 in [6]. In assay [17], the inhibition worked out at 18%.
As to `C=CCn1cc2c(nc(NC(=O)Nc3ccc(OC)cc3)n3nc(-c4ccco4)nc23)n1`, the inhibition in assay [18] was 90%. Moreover, the Ki on Adenosine receptor A2b [19] was determined as 2030 nM; on Adenosine receptor A3 [20], 0.48 nM; at Adenosine receptor A1 [22], 1530 nM; at Adenosine receptor A2a [23] it was 176 nM. The Ratio amounted to 3190 in [3] and 4230 in [6]. For the same compound, on Adenosine receptor A3 [21], the IC50 is 5.1 nM.
At Adenosine receptor A3 [24], `CCCn1cc2c(nc(NC(=O)Nc3cccc(Cl)c3)n3nc(-c4ccco4)nc23)n1` came in with an IC50 of 5.5 nM. In addition, the values for the Ratio in assay [3] and in [6] were 33 and 62.6, respectively. The inhibition in assay [25] is 80%. Besides, the Ki is 57 nM at Adenosine receptor A2b [26] and 0.9 nM at Adenosine receptor A3 [27].
